IDH1 R132H inh: IDH1 R132H (human) inhibition. O75874. IDH1 R132H reductase, diaphorase/resazurin fluorescence, 60 min. inhibition, % at 10 µM. 0.18% of 70,000 active. AID 624101; in the data active = inhibition above about 34%; inconclusive = no clear call, values can overlap the other calls; inactive = below about 11%;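 also: 0% = DMSO and 100% = no enzyme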
Target sequence (O75874 whole entry R132H): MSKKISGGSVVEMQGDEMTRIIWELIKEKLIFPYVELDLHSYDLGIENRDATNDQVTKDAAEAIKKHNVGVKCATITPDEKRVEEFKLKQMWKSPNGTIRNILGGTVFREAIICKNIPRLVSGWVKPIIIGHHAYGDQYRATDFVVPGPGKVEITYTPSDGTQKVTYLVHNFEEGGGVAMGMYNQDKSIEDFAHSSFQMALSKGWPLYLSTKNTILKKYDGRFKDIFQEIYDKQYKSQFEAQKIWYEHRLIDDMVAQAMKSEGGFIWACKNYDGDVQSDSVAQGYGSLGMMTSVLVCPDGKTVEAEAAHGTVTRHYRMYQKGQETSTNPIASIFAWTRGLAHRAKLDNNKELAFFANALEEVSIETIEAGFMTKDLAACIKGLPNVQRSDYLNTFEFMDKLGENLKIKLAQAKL
T cruzi growth-1: inhibitors of T. cruzi proliferation | T. cruzi beta-gal in NIH3T3, GalScreen luminescence, 90 h | inhibition, % at 8.34 µM | 5.9% of 77,000 active;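 active = mean inhibition above about 93%, with at least 55% of replicates each passing it, limit read from the data, passing the limit was not always enough; inconclusive = only one of those two conditions holds; inactive = neither condition holds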
Pf Dd2 growth: inhibitors of Plasmodium falciparum Dd2 growth | P. falciparum Dd2 growth, SYBR Green, 72 h; hits give low values | 2.3% of 94,000 active | activity change, % at 10 µM; in the data active = activity change below about -80%; inconclusive = no clear call, values can overlap the other calls
GASC1 inh: KDM4C (human) demethylase inhibition. 0.15% of 96,000 active. Q9H3R0. GST-KDM4C 2-372, H3K9me3 peptide, LANCE TR-FRET. inhibition, % at 12.5 µM;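 active = mean replicate inhibition above about 25%, with at least 55% of replicates also reaching it, limit read from the data, passing the limit was not always enough; inconclusive = only one of those two conditions met; inactive = neither condition met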
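Material: GST-tagged GASC-1 (JMJD2C) catalytic fragment, aa 2-372 / Quantity: enzyme final amount 10 nM / Medium: HEPES buffer, pH 7.5, plus ascorbate / Doses: one test concentration per compound / Incubation: 30 min reaction, 60 min detection, RT / Measured by: LANCE TR-FRET / Read-out: inhibition from TR-FRET ratio decrease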
T cruzi growth-2: inhibitors of T. cruzi proliferation; shares compounds with T cruzi growth-1; 72% of 5,600 active; T. cruzi beta-gal in NIH3T3, GalScreen luminescence, 90 h; inhibition, % at 8.35 µM;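 active = mean replicate inhibition above about 95% and at least 55% of replicates individually reaching it, limit read from the data; inconclusive = only one of the two criteria is met; inactive = neither criterion is met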
T cruzi growth-3: inhibitors of T. cruzi proliferation | shares compounds with T cruzi growth-1 | T. cruzi beta-gal in NIH3T3, GalScreen luminescence, 90 h | inhibition, % at 2.09 µM | 21% of 5,600 active;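 active = mean inhibition above about 95%, with at least 55% of replicates also reaching it, limit read from the data; inconclusive = meets just one of the two conditions; inactive = meets neither condition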;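 also: plate controls were neutral control median for no effect and positive control median for full effect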
NIH3T3 tox: cytotoxicity in mouse NIH/3T3 fibroblasts | shares compounds with T cruzi growth-1 | 14% of 5,600 active | NIH/3T3 viability, CellTiter-Glo ATP luminescence, 90 h | cytotoxicity (signal decrease), % at 8.35 µM;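 active = mean signal decrease across replicates above about 35% based on untreated-well scatter, with enough replicates individually passing, limit read from the data; inconclusive = no rule stated though some were filed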;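 also: 0% = median of neutral control wells and 100% = median of positive control wells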
NIH3T3 tox 2: kills mouse NIH/3T3 fibroblasts | inhibition, % at 24.9 µM | AID 651744 | shares compounds with T cruzi growth-1 | 56% of 5,600 active | NIH/3T3 viability, CellTiter-Glo ATP luminescence, 90 h;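 active = mean loss of cell viability signal at or above a set limit, and enough replicates individually reaching it; inconclusive = meets only the mean limit or only the replicate share; inactive = meets neither condition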;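 also: 0% = median of neutral control wells and 100% = median of positive control wells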
* hit, by the source's call; ? = inconclusive; / = no result shown. Sampled rows, rich in hits. Any-hit rate of the full collection: about 5.8%.

SMILES	IDH1 R132H inh	T cruzi growth-1	Pf Dd2 growth	GASC1 inh	T cruzi growth-2	T cruzi growth-3	NIH3T3 tox	NIH3T3 tox 2
CCc1c(C)sc(NC(=S)NCc2cc(C)n(C)n2)c1C(=O)OC	-1.6	/	/	/	/	/	/	/
N#Cc1ccc(-c2ccc(C3[C@@H]4CN(C(=O)Nc5ccc(C(F)(F)F)cc5)C[C@H]3N4)cc2)cc1 (some centres undefined)	/	/	?	-20.5	/	/	/	/
CCn1c(SCC(=O)c2ccc(F)cc2)nnc1-c1cccnc1	0.7	/	/	/	/	/	/	/
C/C=C/c1ccc2c(c1)O[C@@H](CN(C)Cc1cncnc1)[C@H](C)CN([C@H](C)CO)S2(=O)=O	-0.3	/	-12.3	1.1	/	/	/	/
C[C@H](CO)N1C[C@H](C)[C@H](CN(C)S(=O)(=O)c2ccc(F)cc2)OCCCC[C@H](C)Oc2ccc(NC(=O)Cc3ccccc3)cc2C1=O	-4.2	50.5	-74.4	-0.5	/	/	/	/
N#C[C@H]1[C@H](c2ccc(C#CC3CC3)cc2)[C@@H](CO)N1C(=O)c1cccc(F)c1	/	?	-38.1	-0.7	97.3*	100.8*	6.4	-5.4
C[C@@H]1CN([C@@H](C)CO)C(=O)Cc2cc(NS(=O)(=O)c3ccc(Cl)cc3)ccc2O[C@H]1CN(C)Cc1ccc(Cl)c(Cl)c1	0.2	?	-10.4	-1.8	81.8	86.6	41.5*	104.3*
CCCC#Cc1ccc2c(c1)O[C@H](CN(C)C(=O)Nc1ccccc1F)[C@H](C)CN([C@H](C)CO)S2(=O)=O	/	/	-60.2	-1.3	/	/	/	/
C[C@H](CO)N1C[C@H](C)[C@H](CN(C)C(=O)Cc2ccccn2)Oc2cc(C#Cc3ccccc3)ccc2S1(=O)=O	2.4	103.8*	-85.1*	-0.6	101.3*	26.9	27.8	24.5
COCC#Cc1ccc([C@H]2[C@H](CO)N3CCCCN(S(=O)(=O)c4cccc(OC)c4)C[C@@H]23)cc1	/	107.7*	-26.8	0.4	97.2*	39.3	12.6	?
C[C@@H]1CN([C@@H](C)CO)C(=O)Cc2cc(NC(=O)c3ccncc3)ccc2O[C@H]1CN(C)Cc1ccc(-c2ccccc2)cc1	0.5	109.3*	-66.5	-1.8	103.9*	111.3*	28.3	103.0*
C[C@@H]1CCCCO[C@H](CN(C)Cc2ccc(Cl)c(Cl)c2)[C@@H](C)CN([C@H](C)CO)C(=O)c2cc(NC(=O)Nc3ccc4c(c3)OCO4)ccc2O1	/	102.9*	8.0	0.7	107.1*	105.3*	24.6	13.0
COc1ccc(NC(=O)Cn2cnc3sc4c(c3c2=O)CCC(C)C4)cc1 (centres undefined)	0.1	/	/	/	/	/	/	/
C[C@H]1CN([C@@H](C)CO)C(=O)c2c(c3ccccc3n2C)-c2ccccc2CO[C@@H]1CN(C)C(=O)c1ccccc1	/	-22.1	-55.7	-1.9	/	/	/	/
CC(C)CC#Cc1ccc2c(c1)O[C@@H](CN(C)C(=O)NC1CCCC1)[C@@H](C)CN([C@@H](C)CO)S2(=O)=O	-0.2	120.1*	-21.4	-1.3	100.9*	83.6	-19.2	104.1*
COC(=O)c1sc(C(C)(C)C)cc1CS(=O)(=O)c1cc(C)c(Cl)cc1C	-1.7	/	/	/	/	/	/	/
O=C(Nc1cccc(F)c1)N1CCCCN2[C@H](C1)[C@H](c1ccc(C#CC3CC3)cc1)[C@@H]2CO	/	118.3*	-5.7	-1.5	109.5*	86.6	9.9	10.9
C[C@H]1CN([C@@H](C)CO)C(=O)c2c(c3ccccc3n2C)-c2ccccc2CO[C@H]1CN(C)Cc1ccc(C(F)(F)F)cc1	/	/	?	0.1	/	/	/	/
C[C@@H]1CN([C@H](C)CO)S(=O)(=O)c2ccc(C#Cc3ccccn3)cc2O[C@H]1CN(C)Cc1ccccc1	0.0	105.8*	-26.0	-17.6	103.9*	79.4	19.0	98.5*
Cc1nnc(Sc2ccc(/C=N/NC(=O)CCCCCCC(=O)NO)o2)n1C	0.0	/	/	/	/	/	/	/
Cc1noc(C)c1S(=O)(=O)N(C)C[C@H]1OCCCC[C@H](C)Oc2ccc(NC(=O)c3ccccc3)cc2C(=O)N([C@H](C)CO)C[C@H]1C	/	37.1	-76.9	-1.8	/	/	/	/
C[C@H]1CCCCO[C@@H](CN(C)C(=O)Nc2ccc(C(F)(F)F)cc2)[C@@H](C)CN([C@@H](C)CO)C(=O)c2cc(NS(C)(=O)=O)ccc2O1	-0.3	108.8*	-41.4	0.7	107.1*	34.6	24.0	0.0
COc1ccc(C#Cc2ccc3c(c2)[C@@H]2[C@@H](CCN2C(=O)C2CCCC2)[C@@H](CO)N3)cc1	/	/	?	-2.7	/	/	/	/
Cc1nnc(SCC(=O)Nc2ccc(Cl)cc2O)s1	0.3	/	/	/	/	/	/	/
